Screening data (PubChem)
A selection: hits, their analogues and other compounds. The true share with any hit is near 1.9%.
CHRM4 agonist: CHRM4 agonism in calcium assay | P08173 | CHO-K1 hM4/Gqi5, Fluo-8 calcium fluorescence; vehicle 0%, full acetylcholine response 100% | activation, % at 3 µM | 360,000 compounds, 0.14% hits;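 active = activation above the run mean over all test wells plus 3 SD, cut at about 32% in these data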;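 also: peak over basal fluorescence ratio per well then scaled between controls; 0% = DMSO wells and 100% = acetylcholine at EC100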
Target sequence (P08173 whole entry, looked up): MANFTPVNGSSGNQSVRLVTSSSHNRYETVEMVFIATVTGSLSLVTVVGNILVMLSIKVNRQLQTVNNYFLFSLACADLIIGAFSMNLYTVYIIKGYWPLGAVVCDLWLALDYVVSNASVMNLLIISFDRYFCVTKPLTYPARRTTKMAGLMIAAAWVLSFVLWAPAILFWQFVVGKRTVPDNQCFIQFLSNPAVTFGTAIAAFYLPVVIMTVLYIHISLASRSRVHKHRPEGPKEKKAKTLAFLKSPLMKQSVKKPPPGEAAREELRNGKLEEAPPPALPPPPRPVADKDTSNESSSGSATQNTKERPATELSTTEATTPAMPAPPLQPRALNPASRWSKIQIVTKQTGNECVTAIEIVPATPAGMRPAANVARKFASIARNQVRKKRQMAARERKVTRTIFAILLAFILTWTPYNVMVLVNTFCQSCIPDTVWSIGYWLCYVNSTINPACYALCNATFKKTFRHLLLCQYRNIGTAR
CHRM5 PAM: CHRM5 positive allosteric modulation. P08912. CHO-K1 hM5, Fluo-8 calcium, ACh EC20 PAM; 0% = ACh EC20, 100% = ACh EC100. activation, % at 3 µM. 360,000 compounds, 0.3% hits. AID 624038;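 active = activation above the run cutoff, the mean activation of all test compounds plus 3 SD, cut at about 18% in these data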
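system = human M5 receptor in CHO-K1 cells | reagent = EC20 acetylcholine as agonist stimulus | compound dosing = single-point, 3 µM nominal | incubation = Fluo-8 loading 80 min at 37 °C plus 30 min room temperature | detection = Fluo-8 calcium dye fluorescence, kinetic read | benchmarks = low control EC20 acetylcholine (0%), high control EC100 acetylcholine (100%)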
CHRM5 antagonist: antagonists of human muscarinic M5 receptor (CHRM5); P08912; CHO-hM5 cells, Fluo-8 calcium fluorescence, ACh EC80; inhibition, % at 3 µM; 360,000 compounds, 0.59% hits; AID 624040;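 active = inhibition above a per-plate cutoff, the mean of that plate's test compounds plus 3 SD, cut at about 27% in these data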;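 also: 0% = acetylcholine EC80 with DMSO and 100% = DMSO without agonist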
CHRM4 antagonist: antagonists of human muscarinic M4 receptor (CHRM4) | CHO-hM4 cells, ACh EC80, Fluo-8 calcium fluorescence | inhibition, % at 3 µM | 360,000 compounds, 0.73% hits;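 active = inhibition above its plate's cutoff, the mean inhibition of sample wells plus 3 SD, cut at about 27% in these data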;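 also: 0% = acetylcholine EC80 with DMSO and 100% = DMSO without agonist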
M4 PAM: positive allosteric modulators of human muscarinic M4 receptor. P08173. CHO-K1 hM4/Gqi5, Fluo-8 calcium fluorescence, ACh EC20; 0% = ACh EC20, 100% = maximal ACh. activation, % at 3 µM. 360,000 compounds, 0.4% hits. AID 624126;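 active = activation above its plate's cutoff, the mean activation of sample wells plus 3 SD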
CHRM5 agonist: CHRM5 agonism in calcium assay; P08912; CHO-K1 hM5 cells, Fluo-8 calcium fluorescence; 0% DMSO wells, 100% maximal acetylcholine response; activation, % at 3 µM; 360,000 compounds, 0.19% hits;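 active = activation above the run's mean over test compounds plus 3 SD, cut at about 23% in these data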;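 also: signal is peak over basal fluorescence ratio across the kinetic read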
Active calls of the source: *.

SMILES	CHRM4 agonist	CHRM5 PAM	CHRM5 antagonist	CHRM4 antagonist	M4 PAM	CHRM5 agonist
CCN(CC)CCNC(=O)Cn1nc(-c2ccc(C)cc2)ccc1=O	1	5	-4	11	1	-2
CCOc1ccc(CCNC(=O)c2cc(C)on2)cc1OCC	2	-3	-5	-15	21*	-2
O=C(C1CCN(c2ccc(N3CCOCC3)nn2)CC1)N1CCc2ccccc2C1	1	1	3	46*	-17	-1
CC1CCCC(NC(=O)C2CC(=O)N(Cc3ccccc3)C2)C1C (stereo unspecified)	3	2	-1	-2	5	-4
CC(C)Oc1ccc(C(=O)NCC(=O)N2CCN(S(=O)(=O)/C=C/c3ccccc3)CC2)cc1	7	-11	8	-11	-5	-2
CCn1c(NC(=O)c2ccccc2F)c(-c2cccs2)c(=O)c2ccccc21	0	-9	1	29*	-34	7
COc1ccccc1NC(=O)c1cc(S(=O)(=O)N2CCCCCC2)ccc1F	34*	24*	15	-9	30*	1
CN1CCN(C(c2ccccc2)c2ccccc2)CC1	2	-19	83*	57*	-18	-1
CC1CCN(C(=O)CNC(=O)CNS(=O)(=O)c2ccccc2)CC1	1	-1	9	1	-2	0
Nc1c(C(=O)N2CCCCC2)sc2nc3c(cc12)CCCC3	0	0	-3	-2	-3	-2
CN1CCCC(CC2Oc3ccccc3Sc3ccccc32)C1 (stereo unspecified)	5	-18	54*	73*	-41	-5
CC(C)C[C@@H](CN1C(=O)C(=O)NC[C@@H]1CC(C)C)NC(=O)Cc1ccccc1	1	4	0	3	-5	4
Cc1noc(C)c1C(=O)N1CCC1(C)C(=O)NS(=O)(=O)c1ccc(Cl)cc1 (stereo unspecified)	0	-2	17	3	2	-1
CN(C(=O)c1ccc(NC(=O)Cc2ccc(NC(=O)C3CCN(C(=O)C4CC4)CC3)cc2)cc1)C1CCCC1	0	-5	-1	-21	20*	-1
Cc1cc2c(cc1S(=O)(=O)N(C)c1ccccc1)n(C)c(=O)n2C	-2	-4	8	99*	-17	3
Cc1ccccc1Cc1c(C)nc2nc(SCC(=O)NCCCN3CCCCC3)nn2c1C	2	-4	-1	15	-21	-8
Cc1cccc(N(C)S(=O)(=O)c2cc3c(cc2C)n(C)c(=O)c(=O)n3C)c1	4	-4	6	-1	-7	-2
CSc1ccc(/C=N/NC(=O)CN2CCN(Cc3ccc(Cl)cc3)CC2)cc1	2	-1	1	35*	-17	-2
CCOC(=O)c1cnc2c(Cl)cccc2c1NCCN(C)C	1	45*	20	5	12	-1
CCCn1ncc(CN2CCCC(C(=O)c3cccc(OC(C)C)c3)C2)c1C (stereo unspecified)	1	-25	15	66*	-51	-19
CC(C)(C)n1nnnc1C(c1ccnc2ccccc12)N1CCN(C/C=C/c2ccccc2)CC1 (stereo unspecified)	3	-16	7	0	-2	-7
OC(CCN1CCC2CCC(C2)C1)c1ccc(Br)cc1 (stereo unspecified)	-1	-12	4	37*	-13	-11
COCCN(C(=O)COC(=O)CSc1ccccc1)c1c(N)n(Cc2ccccc2)c(=O)[nH]c1=O	1	7	3	-1	10	-1
CC1=Nn2c(nnc2-c2cc(-c3ccccc3)n[nH]2)SC1	1	3	-5	-14	11	-4
CC(=O)O[C@]1(C(C)=O)CC[C@H]2[C@@H]3C=C(C)C4=CC(=O)CC[C@@H]4[C@H]3CC[C@@]21C	1	-6	6	17	-10	-1
SMILES	CHRM4 agonist	CHRM5 PAM	CHRM5 antagonist	CHRM4 antagonist	M4 PAM	CHRM5 agonist
O=C(Nc1ccccc1)c1cc(C2COCCN2C(=O)CCCc2ccccc2)on1 (stereo unspecified)	9	0	1	-2	-3	2
Cc1cc(C(=O)N2CCC2(C)C(=O)O)nn1C(C)(C)C (stereo unspecified)	1	-2	8	-10	3	0
N#C/C(=C\c1ccc(N2CCCCC2)o1)C(=O)Nc1cccc(Br)c1	47*	-22	59*	32*	-20	60*
O=C(NC1CC2CCCC(C1)N2C(=O)Nc1ccccc1)C1CC1 (stereo unspecified)	1	1	8	-6	3	-3
Cc1oc2c(CN3CCCC3)c(O)ccc2c(=O)c1-c1ccccc1	0	-4	8	14	-19	-1
CNc1ccc(C=C2C=Cc3ccccc32)cc1	3	2	2	-5	8	6
O=C(NC1CCCCCCC1)c1cc(COc2ccc3ncccc3c2)on1	13	-33	36*	34*	-26	-4
O=C(CSc1nc2ccccc2s1)Nc1ccc(N2CCOCC2)c(Cl)c1	6	-13	12	-3	3	3
COc1ccc(C(=O)NCc2nnc(SCC(=O)N3CCCC3)o2)cc1	2	2	-8	-5	2	-1
COc1cc(NC(=S)NCc2cccnc2)cc(OC)c1	1	-1	-5	0	-6	-1
Cc1ccc(C(=O)N2CCN(c3ccccn3)CC2)cc1C	2	1	11	-4	15*	2
COc1cc(/C=C2\SC(=S)N(C(C(=O)O)c3ccccc3)C2=O)ccc1O (stereo unspecified)	40*	-20	27*	22	-21	40*
CN1CCN(CC(=O)N2c3ccccc3Sc3ccccc32)CC1	1	-18	64*	67*	-15	-6
COc1ccc(NC(=O)CCc2nnc3ccc(NCc4ccco4)nn23)cc1	18	28*	14	16	39*	1
COc1ccc(CNC(=O)c2cccc3c(-c4cccnc4)coc23)cc1OC	21	-18	35*	14	-8	9
COc1cc(/C=C2/SC(=S)N(Cc3ccccc3)C2=O)ccc1O	10	1	11	-6	2	23*
CCC(NC(=S)NCc1ccc(F)cc1)c1ccc(C(C)C)cc1 (stereo unspecified)	9	-12	13	82*	-16	-2
O=S(=O)(c1ccc(Cl)cc1)N1CCN(C2CCN(Cc3ccccc3)CC2)CC1	2	-44	-6	15	-15	-13
O=C(CSc1ccc2nnc(CCNC(=O)c3ccccc3)n2n1)NCc1ccco1	0	-7	28*	2	-1	-6
COc1ccc(C2=NOC(C)(c3nnc(-c4ccccc4)o3)C2)cc1 (stereo unspecified)	2	3	6	0	2	1
CCC1(c2ccc(F)cc2)NC(=O)N(CC(=O)Nc2ccc(N3CCCCC3)cc2)C1=O (stereo unspecified)	21	6	5	2	-3	27*
CNC(=O)C12CCC(C)(c3nc4cc(C)c(C)cc4nc31)C2(C)C (stereo unspecified)	0	1	2	-3	3	-1
CCOc1cc(/C=C2\SC(=Nc3ccc(CC)cc3)NC2=O)ccc1OCC(=O)O	15	-10	19	1	-8	0
